Compound activity as filed in PubChem.
PKA-R1A activ – PKA-R1A complex activation | 340,000 compounds, 0.083% hits | PKA-R1A dissociation, Cy5-IP20 fluorescence polarization; scaled: DMSO 0%, 113 µM cGMP 100% | activation, % at 11.4 µM | P00514+P68181 | AID 504707;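 active = percent activation above the mean of all tested compounds plus 3 SD, cut at about 19% in these data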;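 also: higher means more PKAc released from R1A so a rise in polarization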
PKA-R2B activ – activators of human PKA-R2B complex; P22694+P31323; PKA-R2B holoenzyme dissociation, Cy5-IP20 fluorescence polarization; R2B truncated from residue 108, S112A mutant; 0% DMSO only, 100% 113 µM cGMP; activation, % at 11.4 µM; 340,000 compounds, 0.079% hits; AID 504700;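 active = activation above a cutoff set at the mean over all compounds plus 3 SD, cut at about 18% in these data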;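 also: higher means more holoenzyme dissociation and a rise in polarization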
Target sequence (P31323 whole entry, looked up, other chains not shown, the tested form may be a part): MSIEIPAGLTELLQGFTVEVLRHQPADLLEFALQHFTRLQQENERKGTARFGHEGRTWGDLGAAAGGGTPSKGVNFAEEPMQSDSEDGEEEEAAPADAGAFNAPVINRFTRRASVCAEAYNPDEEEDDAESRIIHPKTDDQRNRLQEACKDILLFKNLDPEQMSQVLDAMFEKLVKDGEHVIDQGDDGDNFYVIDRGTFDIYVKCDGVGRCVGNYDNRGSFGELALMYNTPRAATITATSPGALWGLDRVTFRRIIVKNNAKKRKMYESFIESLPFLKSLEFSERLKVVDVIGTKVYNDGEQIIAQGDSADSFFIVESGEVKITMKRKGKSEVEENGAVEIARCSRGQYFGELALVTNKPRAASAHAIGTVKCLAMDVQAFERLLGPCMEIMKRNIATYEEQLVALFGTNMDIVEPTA
aDG glyco act – alpha-DG glycosylation activation; 360,000 compounds, 0.22% hits; Pro5-aDG cells, alpha-DG glycosylation AlphaScreen (IIH6); 0% Pro5, 100% B10-LARGE cell signal; activation, % at 10 µM;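 active = activation of at least 8% versus controls, or a plate z-score of at least 8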;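 also: Pro5 are CHO cells carrying HIG-tagged alpha-DG that lacks glycosylation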
CTSL1 counter – counter-screen for PFM18AAP inhibitors: inhibitors of F. hepatica cathepsin L1; 300,000 compounds, 0.49% hits; inhibition, % at 5.96 µM; AID 1906; recombinant F. hepatica cathepsin L1, Z-Leu-Arg-MCA fluorescence;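 active = inhibition above the mean of all tested compounds plus 3 SD, set per screening campaign, cut at about 17% in these data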;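 also: 0% = plate median of test compound wells and 100% = 1 µM Z-Phe-Ala-diazomethylketone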
UCH37 DUB inh – human UCH37 deubiquitinating enzyme inhibition; AID 588478; 330,000 compounds, 0.33% hits; inhibition, % (no concentration beside the values); purified proteasome/UCH37, Ub-AMC cleavage fluorescence;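 active = mean inhibition over replicate wells above about 20%, limit read from the data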;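 also: 0% = compound-free wells with enzyme and 100% = wells lacking proteasome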
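Signal – fluorescence, ex 355 nm, em 460 nm · System – Proteasome-bound UCH37 · Input – 0.15 nM proteasome as dispensed · Timing – 30 min preincubation with enzyme, 25 min cleavage at room temperature · Read-out basis – percent inhibition of cleavage signal versus uninhibited and no-proteasome wells · Medium – Tris-HCl pH 7.4 with ATP-MgCl2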
* marks the source's active call; other numbers are inactive results; i = inactive; . = not tested or not shown. Most compounds without a hit are left out; they make up all but 0.94% or so of the library.

SMILES | PKA-R1A activ | PKA-R2B activ | aDG glyco act | CTSL1 counter | UCH37 DUB inh
COC(=O)c1c(NC(=O)CCS(=O)(=O)c2ccccc2)sc2c1CCN(C)C2 | -1.3 | -3.9 | 3.7 | -9.4 | -0.5
CN(C)S(=O)(=O)N(CC(=O)Nc1ccccc1F)c1ccccc1 | 1.1 | 6.5 | -0.2 | 2.6 | 0.8
COC(C[C@H]1O[C@@H]1C(=O)[C@H](C)OCc1ccccc1)OC | 13.5 | 8.8 | -0.2 | 73.7* | 1.5
Brc1cccc(-c2cnco2)c1 | 0.2 | -18.0 | -0.1 | 18.3* | -0.2
CC(C)(C)C(=O)Nc1ccccc1C(=O)N1CCCC1 | -1.4 | -1.5 | 0.1 | 17.4* | 1.2
CCn1c(SCC(=O)NN=Cc2cc(OC)c(OC)c(OC)c2)nc2ccccc21 | . | . | . | . | 2.1
COc1cc(C=NNC(=O)c2cccnc2)cc(Br)c1O | . | . | . | . | 16.9
CCC(=O)N(CCC(c1ccccc1)c1ccco1)Cc1cccs1 (centres undefined) | -0.5 | -19.0 | 0.0 | 37.6* | 0.7
N=c1n(CC(=O)c2ccc(Br)cc2)c2ccccc2n1Cc1ccccc1 | -3.5 | -7.4 | 9.1* | . | -0.2
Cc1ccc(C2=N/C(=C\N3CCCCC3)C(=O)O2)cc1 | -8.9 | -0.5 | 0.0 | 5.6 | 15.5
CCOC(=O)c1nn(-c2ccc(F)cc2)c(=O)c2c(N)scc12 | -2.5 | 2.4 | 0.0 | 15.4 | 3.5
CCCOc1ccc(CSc2nc3ccccc3[nH]2)cc1 | -25.1 | -7.8 | 4.4* | -1.2 | 4.5
Cc1nnc2sc(SCC(=O)N3CCC(C)CC3)nn2c1=O | -3.3 | 4.7 | 0.1 | 47.3* | 8.4
CC(C)c1ccc(S(=O)(=O)/N=C2\C=C(NS(=O)(=O)c3ccccc3)C(=O)c3ccccc32)cc1 | -4.3 | -1.7 | 0.3 | 2.5 | 9.1
Cc1nc2c(-c3ccc(Cl)cc3)cnn2c(N)c1-c1ccc(F)cc1 | -5.1 | 1.7 | 0.8 | 0.7 | -308.5
CCN(CC)C(=O)CC(c1ccccc1)c1ccco1 (centres undefined) | 4.0 | 4.4 | -0.1 | 35.5* | 3.0
CCOc1cc(C=NNC(=O)c2ccc(CN3CCOCC3)cc2)ccc1OC | . | . | . | . | 6.2
O=C(O)c1cc(NN=Cc2ccc(-c3ccccc3)cc2)ccc1Cl | . | . | . | . | -26.3
O=C1/C(=N\S(=O)(=O)c2cccs2)C([n+]2cccc(Cc3ccccc3)c2)=C([O-])c2ccccc21 | . | . | 3.6* | 10.5 | 11.1
COc1ccc(/C=N\NC(=O)/C(=C\Nc2nccc(C)n2)NC(=O)c2ccccc2)cc1 | -6.9 | -7.0 | -0.2 | 20.1* | .
Cc1cc[n+](CC(=O)c2ccc3c(c2)OCCO3)cc1 | -1.1 | -12.4 | -0.5 | -2.5 | 24.1*
CNC(=S)NN=Cc1cc(C)ccc1C | . | . | . | . | 6.7
ON=C(c1ccc2c(c1)OCCO2)C1CCCCC1 | . | . | . | . | 2.0
Cc1ccc(C(=O)OCC(=O)Nc2ccc(Cl)cn2)s1 | -7.0 | 1.9 | -0.2 | . | 1.5
CN1CCc2c(sc(NC(=O)c3ccc(S(=O)(=O)N4CCCCCC4)cc3)c2C(N)=O)C1 | -11.0 | -3.8 | 32.6* | -3.6 | .
SMILES | PKA-R1A activ | PKA-R2B activ | aDG glyco act | CTSL1 counter | UCH37 DUB inh
Cc1cccc2nc(-c3cccc(NC(=O)Cc4ccccc4)c3)cn12 | -5.1 | 4.0 | 1.5 | -1.5 | -11.3
CCCCCCn1c(NCC)nc2c1c(=O)n(C)c(=O)n2C | 2.8 | -3.4 | 4.7 | -1.4 | -0.4
O=C1C2=C(c3ccccc31)[N+](=O)C1CCCCC1N2[O-] (centres undefined) | -4.5 | 4.3 | 0.0 | -3.7 | 26.8*
NC(=S)N/N=C1/CCSc2ccc3ccccc3c21 | -0.5 | -12.0 | 1.1 | 25.4* | .
COC(=O)N/N=C1\CCCc2ccccc21 | -18.6 | -3.2 | 0.0 | 0.2 | .
Cc1nn(-c2ccccc2)c(C)c1C=NNC(=O)c1ccccc1O | . | . | . | . | -11.8
CCOC(=O)COn1c(=O)c(-c2ccc(C)cc2)[n+]([O-])c2ccccc21 | -5.5 | -1.7 | 0.0 | 20.1* | 6.4
Cc1ccc2sc(N(CCCN(C)C)C(=O)CCS(=O)(=O)c3ccccc3)nc2c1C | -7.7 | 2.7 | -0.8 | 40.2* | .
CCOC(=O)C1=C(COC(=O)c2ccc([N+](=O)[O-])o2)NC(=O)NC1C (centres undefined) | -8.1 | -2.1 | -0.2 | . | 21.4*
O=C(CCCSc1ccccc1)Nc1nc(-c2ccco2)c(-c2ccco2)s1 | -0.2 | 2.6 | -0.1 | -4.7 | -36.0
CC1CN(CCCCOc2ccc3ccccc3c2)CC(C)O1 (centres undefined) | 7.1 | -0.2 | 0.4 | 18.5* | 3.7
COc1ccc(OC)c2sc(N(CCCN(C)C)C(=O)CCS(=O)(=O)c3ccccc3)nc12 | 13.1 | 5.8 | 0.4 | 37.2* | 2.2
COc1ccc(O)c(C=NNC(=S)Nc2cccc(S(=O)(=O)N(C)C)c2)c1 | . | . | . | . | -64.9
CC(=NNC(=O)CCC(=O)Nc1ccc(C)c(C)c1)C1CC1 | . | . | . | . | 0.8
COc1ccccc1NC(=O)CC(c1ccc(F)cc1)c1ccco1 (centres undefined) | 4.3 | 0.1 | 0.2 | 21.4* | 4.4
O=C(CC(c1ccc(F)cc1)c1ccco1)Nc1nccs1 (centres undefined) | -17.9 | 6.1 | -0.2 | -0.3 | 0.4
Cc1cc(C)nc(Nc2ccc(N3CCCC3)cc2)n1 | -9.0 | 1.7 | -0.6 | 17.2* | 6.3
COCCn1c(SCC(=O)c2ccc3c(c2)OCCO3)nnc1-c1ccco1 | -3.4 | 2.1 | 0.2 | -1.1 | 3.8
Cc1cccc(C)c1OCC(=O)NN=Cc1cccnc1 | . | . | . | . | 1.4
Cc1ccc(C(C)C)c(OCC(=O)NN=Cc2cccn2C)c1 | . | . | . | . | 4.5
Cc1ccsc1C=NNC(=O)Cn1nnc2ccccc21 | . | . | . | . | 2.6
Nc1ccccc1Nc1ccccc1 | 11.3 | -4.2 | 1.2 | 18.6* | 6.7
N#Cc1cc(Cl)c(N2CCOCC2)cc1C#N | 2.8 | -5.2 | 0.0 | -1.3 | 0.7
CCOC(=O)C1=C(CSc2nc(C)cc(C)c2C#N)OC(N)=C(C#N)C1c1cccs1 (centres undefined) | . | . | . | 22.4* | 5.4
O=C(Nc1nccs1)c1ccc(N2C(=O)[C@@H]3[C@H](C2=O)[C@H]2C=C[C@@H]3C2)cc1 | -2.4 | -3.8 | 0.0 | -0.8 | 5.7
O=C(Nc1cc2c(cc1Br)OCCO2)c1ccco1 | -6.8 | -7.3 | 0.0 | 2.5 | 3.9
COC(=O)CN(C#N)c1nc(OC)nc(N(C)C)n1 | 5.7 | 3.3 | 0.2 | 39.9* | 1.8
CC(=O)N(c1ccc2oc(=O)sc2c1)S(=O)(=O)c1ccccc1 | -8.0 | -2.2 | -0.1 | 3.4 | 0.6
COc1ccc(C=NNC(=O)CC(=O)NCCc2ccccc2)cc1OC | . | . | . | . | 4.0
CCN1CCN(C2=CC3=CC(=C(C#N)C#N)CCC3CC2)CC1 (centres undefined) | -15.0 | 4.0 | -0.9 | . | 32.3*
